Assay [1] addresses GABA-A receptor; anion channel. The experiment in a line: inhibition of [3H]flunitrazepam binding to GABA-A central Benzodiazepine receptor of bovine cerebral cortex membrane. In kind it is tissue-based, Bos taurus. The gist of the method: (§1)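 Calf cerebral cortical membranes incubated 45 min at 0 °C with [³H]flunitrazepam (1 nM) in 50 mM Tris-HCl pH 7.4, final volume 500 μL. Terminated by dilution with ice-cold buffer, rapid GF/B filtration and washes; filter radioactivity counted by liquid scintillation. Nonspecific binding defined with 10 μM diazepam. IC50 = concentration giving 50% inhibition of specific binding; mean ± SD of (n) determinations in duplicate. Unstable compounds tested immediately after preparation.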

Assay [2] concerns the target GABA-A receptor; anion channel. The experiment in a line: Potency related to miltirone (1) at the central benzodiazepine receptor was determined using [3H]flunitrazepam as radioligand. In kind it is protein-complex assay. The gist of the method:
as §1

We go through 23 compounds from ChEMBL document CHEMBL1125880, “Structure-activity relationship of miltirone, an active central benzodiazepine receptor ligand isolated from Salvia miltiorrhiza Bunge (Danshen)” (J Med Chem, 1991).

What is called IC50 is the concentration that inhibits the measured activity by half. Lower therefore signals higher potency.

With `C=Cc1cccc2c1C(=O)C(=O)C(C(C)C)=C2`, in assay [1], the IC50 was greater than 40 µM.
Compound `CC(C)C1=Cc2ccc3c(c2C(=O)C1=O)CC[C@@H](O)[C@]3(C)O` registered an IC50 in assay [2] of 17 µM.
On to `CC1(C)CCCc2c1ccc1c2C(=O)C(=O)C=C1`, for which, in assay [2], the IC50 was 10 µM.
With `CCN(CC)C(=O)c1cccc2c1C(=O)C(=O)C(C(C)C)=C2`, the IC50 in assay [2] is greater than 30 µM.
`CCc1cccc2c1C(=O)C(=O)C(C(C)C)=C2` had an IC50 in assay [2] greater than 200 µM.
On to `CC(C)C1=Cc2ccc3c(c2C(=O)C1=O)CCCC3(C)O` (stereo not drawn), for which the IC50 in assay [2] is 2 µM.
As to `CC(C)C1=Cc2cccc(-c3ccccc3)c2C(=O)C1=O`, the IC50 in assay [1] was 20 µM.
In assay [2], `CC(C)C1=Cc2ncc3c(c2C(=O)C1=O)CCCC3` returned an IC50 of 9.1 µM.
The same measure, in the same setting: next, `CC(C)C1=Cc2ccccc2C(=O)C1=O`: greater than 50 µM; `CC(C)C1=Cc2ccc3c(c2C(=O)C1=O)CCCC3`: 0.9 µM.
`CC1=CCCc2c1ccc1c2C(=O)C(=O)C(C(C)C)=C1`: the IC50 in assay [1] came to 4.4 µM.
The compound `CC(C)C1=Cc2cc3c4c(c2C(=O)C1=O)CCCC4CC3` (stereo not drawn) had an IC50 in assay [2] of 0.05 µM.
`CC(C)C1=Cc2cccc(C(=O)O)c2C(=O)C1=O`: the IC50 in assay [2] was determined as 4.3 µM.
The compound `CC(C)C1=CC2=C(CCCC2)C(=O)C1=O` displayed an IC50 in assay [2] greater than 140 µM.
Still for that read-out and setting: under `CC(C)C1=Cc2ccc3c(c2C(=O)C1=O)CCCC(=O)N3` stands 0.32 µM; under `Cc1cc2ccc3c(c2oc1=O)CCCC3`, greater than 40 µM.
The same measure, in the same setting: next, `CC(C)C1=Cc2ccc3c(c2C(=O)C1=O)CCCCCC3`: 0.31 µM.
On to `CC1=Cc2ccc3c(c2C(=O)C1=O)CCCC3(C)C`, for which, in assay [2], the IC50 worked out at 0.4 µM.
As for `CC(C)C1=Cc2ccc3c(c2C(=O)C1=O)CC[C@H](O)[C@]3(C)O`, the IC50 in assay [2] was found to be 15 µM.
`CC(C)C1=Cc2ccc3c(c2C(=O)C1=O)CCCC3=O`: the IC50 in assay [2] was determined as 0.56 µM.
In assay [2], `CC(C)C1=Cc2ccc3c(c2C(=O)C1=O)CCCCC3` registered an IC50 of 0.23 µM.
For the compound `O=C1C=Cc2ccc3c(c2C1=O)CCCC3`, the IC50 in assay [1] is 20 µM.
Take `CC(C)C1=Cc2ccc3c(c2C(=O)C1=O)CCCC3(C)C` [MILTIRONE]: the IC50 in assay [2] stood at 0.3 µM.
